Test results reported in ChEMBL document CHEMBL3091291, “Synthesis and pharmacological characterization of benzenesulfonamides as dual species inhibitors of human and murine mPGES-1” (Bioorg Med Chem, 2013).
Activity calls are given as the source filed them. The rule behind the calls is not given here.

Assays:
[1] = biological target: T1, Prostaglandin E synthase (Homo sapiens) (UniProt O14684); test: Inhibition of mPGES-1 in human HeLa cells using PGH2 as substrate assessed as inhibition of IL-1beta/TNFalpha-stimulated PGE2 production at 5 uM preincubated for 30 mins followed by substrate addition measured after 1 min by LC-MS/MS analysis; type: cell-based
T1 sequence (whole entry): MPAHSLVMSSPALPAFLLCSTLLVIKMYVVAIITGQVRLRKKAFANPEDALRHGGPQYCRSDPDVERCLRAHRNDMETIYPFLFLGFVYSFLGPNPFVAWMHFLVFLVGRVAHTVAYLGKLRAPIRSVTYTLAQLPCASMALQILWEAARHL
In short: (§1)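 Microsomal fraction from HeLa, NIH-3T3 or RAW 264.7 cells, obtained by sonication and ultracentrifugation, resuspended in 0.1 M KPi pH 7.4 with 2.5 mM reduced GSH. Protein at 0.15 mg/mL (HeLa, NIH) or 0.3 mg/mL (RAW) incubated with compound 30 min on ice. Reaction started with 20 µM PGH₂, stopped after 1 min with FeCl₂/citric acid. PGE₂ quantified by SPE and LC–MS/MS. IC50 from four-parameter logistic fit of increasing concentrations.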

[2] = biological target: T2, Prostaglandin G/H synthase 2 (Homo sapiens) (UniProt P35354); test: Inhibition of LPS-stimulated COX2 in human whole blood assessed as reduction in PGF2alpha production by measuring remaining activity at 100 uM preincubated for 15 mins followed by LPS addition measured after 24 hrs by LC-MS/MS analysis
T2 sequence (whole entry): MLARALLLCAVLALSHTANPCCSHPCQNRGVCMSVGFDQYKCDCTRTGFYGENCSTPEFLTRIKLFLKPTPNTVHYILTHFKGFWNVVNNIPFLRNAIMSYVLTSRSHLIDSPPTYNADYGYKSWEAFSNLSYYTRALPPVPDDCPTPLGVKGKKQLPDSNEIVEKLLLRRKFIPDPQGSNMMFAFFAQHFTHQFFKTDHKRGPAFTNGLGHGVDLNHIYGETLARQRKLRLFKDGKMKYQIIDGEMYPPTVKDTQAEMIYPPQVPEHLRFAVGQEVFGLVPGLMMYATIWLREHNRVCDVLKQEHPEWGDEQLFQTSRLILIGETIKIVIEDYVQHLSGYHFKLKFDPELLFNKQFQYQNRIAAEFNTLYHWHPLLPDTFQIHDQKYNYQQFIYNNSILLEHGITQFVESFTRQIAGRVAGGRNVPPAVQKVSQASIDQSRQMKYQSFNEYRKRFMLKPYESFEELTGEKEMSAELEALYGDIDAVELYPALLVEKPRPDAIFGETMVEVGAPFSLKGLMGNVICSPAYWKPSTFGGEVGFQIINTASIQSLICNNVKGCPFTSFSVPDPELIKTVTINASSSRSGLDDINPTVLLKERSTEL
In short: (§2)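 Heparinized human whole blood (500 µL) mixed with compound in DMSO, with acetylsalicylic acid added to block COX-1, held 15 min at 37 °C, then stimulated with LPS in autologous plasma to induce COX-2/mPGES-1. After 24 h at 37 °C, samples chilled 5 min on ice; plasma collected, prostaglandins extracted and measured by LC–MS/MS. Remaining activity given relative to vehicle control.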

[3] = biological target: T2, Prostaglandin G/H synthase 2 (Homo sapiens); test: Inhibition of LPS-stimulated COX2 in human whole blood assessed as reduction in PGE2 production by measuring remaining activity at 100 uM preincubated for 15 mins followed by LPS addition measured after 24 hrs by LC-MS/MS analysis; in short: as §2
[4] = biological target: T3, Polyunsaturated fatty acid 5-lipoxygenase (Homo sapiens) (UniProt P09917); test: Inhibition of calcium ionophore (A23187)-stimulated human 5-LO assessed as reduction of 5(S)-HETE production by measuring remaining activity at 100 uM preincubated for 15 mins followed by calcium ionophore (A23187) addition measured after 15 mins by LC-MS/MS analysis
T3 sequence (whole entry): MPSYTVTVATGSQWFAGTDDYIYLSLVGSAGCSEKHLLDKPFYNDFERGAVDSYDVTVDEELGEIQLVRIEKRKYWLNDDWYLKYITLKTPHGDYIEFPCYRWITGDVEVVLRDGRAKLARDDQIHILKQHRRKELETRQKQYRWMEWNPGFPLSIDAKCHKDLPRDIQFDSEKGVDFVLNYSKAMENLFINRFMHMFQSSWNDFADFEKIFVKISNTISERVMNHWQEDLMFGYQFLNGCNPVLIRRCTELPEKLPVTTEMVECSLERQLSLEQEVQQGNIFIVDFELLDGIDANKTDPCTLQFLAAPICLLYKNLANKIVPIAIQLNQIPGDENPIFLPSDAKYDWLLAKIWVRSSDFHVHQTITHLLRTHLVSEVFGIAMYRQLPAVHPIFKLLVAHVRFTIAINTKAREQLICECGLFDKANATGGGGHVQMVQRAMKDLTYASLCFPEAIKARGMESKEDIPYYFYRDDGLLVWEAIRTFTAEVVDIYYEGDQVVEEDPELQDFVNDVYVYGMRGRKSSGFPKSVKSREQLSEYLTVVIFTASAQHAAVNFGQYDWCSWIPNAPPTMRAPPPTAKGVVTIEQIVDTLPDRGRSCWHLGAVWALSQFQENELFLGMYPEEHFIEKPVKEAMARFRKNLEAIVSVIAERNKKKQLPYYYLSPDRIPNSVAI
In short: (§3)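 Heparinized human whole blood (500 µL) preincubated with compound 15 min at 37 °C, then stimulated with 20 µM calcium ionophore A23187 in autologous plasma for 15 min at 37 °C. Plasma spiked with deuterated LTB₄ and HETE internal standards, extracted into ethyl acetate, analysed by LC–MS/MS. Inhibition scored when a level fell by 33% or more versus control.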

[5] = Cytotoxicity against IL-1beta/TNFalpha-stimulated human HeLa cells assessed as cell viability at 100 uM after 24 hrs by WST-1 assay; type: cell-based; conditions: IL-1beta/TNFalpha-stimulated HeLa cells, read-out: Activity
In short: (§4)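 HeLa cells seeded at 3 × 10³ per well in medium with 10% FCS, grown 24 h at 37 °C, then stimulated with IL-1b (1 ng/mL) + TNFa (5 ng/mL) and treated at the same time with compound (1, 10, 100 µM) or DMSO for 24 h. WST-1 reagent then added for 90–150 min; absorbance read at 450 nm against 620 nm reference.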

[6] = biological target: Prostaglandin G/H synthase 1 (Homo sapiens) (UniProt P23219); test: Inhibition of COX1 in human whole blood assessed as reduction in PGD2 production by measuring remaining activity at 100 uM after 1 hr by LC-MS/MS analysis
Sequence of Prostaglandin G/H synthase 1 (Homo sapiens) (P23219 whole entry): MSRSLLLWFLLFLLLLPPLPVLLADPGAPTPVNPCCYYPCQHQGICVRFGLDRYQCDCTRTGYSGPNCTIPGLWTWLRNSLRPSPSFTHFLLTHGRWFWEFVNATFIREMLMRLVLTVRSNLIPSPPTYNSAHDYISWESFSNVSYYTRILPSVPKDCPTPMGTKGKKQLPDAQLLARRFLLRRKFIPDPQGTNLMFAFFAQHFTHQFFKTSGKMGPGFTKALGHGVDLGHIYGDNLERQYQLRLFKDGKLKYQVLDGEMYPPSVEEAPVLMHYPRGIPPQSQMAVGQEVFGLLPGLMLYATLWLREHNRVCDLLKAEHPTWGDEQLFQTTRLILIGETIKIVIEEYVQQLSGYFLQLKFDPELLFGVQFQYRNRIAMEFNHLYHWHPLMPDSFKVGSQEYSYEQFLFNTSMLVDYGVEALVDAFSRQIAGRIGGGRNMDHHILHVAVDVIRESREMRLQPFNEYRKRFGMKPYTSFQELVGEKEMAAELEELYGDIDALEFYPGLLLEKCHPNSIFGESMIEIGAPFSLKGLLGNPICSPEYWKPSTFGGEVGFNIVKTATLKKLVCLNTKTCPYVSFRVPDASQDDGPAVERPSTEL

[7] = biological target: T1, Prostaglandin E synthase (Homo sapiens); test: Inhibition of mPGES-1 in human HeLa cells using PGH2 as substrate assessed as inhibition of IL-1beta/TNFalpha-stimulated PGE2 production at 1 to 10 uM after 24 hrs by LC-MS/MS analysis; type: cell-based
In short: (§5)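 HeLa cells (2 × 10⁴ per well) grown 24 h at 37 °C, then given fresh medium with 1 ng/mL IL-1b + 5 ng/mL TNFa (or PBS for unstimulated control) plus compound (1, 10 or 100 µM) or DMSO for 24 h at 37 °C. Supernatant mixed with H₃PO₄, EDTA and deuterated internal standards; PGE₂ measured by SPE and LC–MS/MS.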

[8] = biological target: T3, Polyunsaturated fatty acid 5-lipoxygenase (Homo sapiens); test: Inhibition of calcium ionophore (A23187)-stimulated human 5-LO assessed as reduction of LTB4 production by measuring remaining activity at 100 uM preincubated for 15 mins followed by calcium ionophore (A23187) addition measured after 15 mins by LC-MS/MS analysis; in short: as §3
[9] = biological target: T1, Prostaglandin E synthase (Homo sapiens); test: Inhibition of mPGES-1 in human HeLa cells using PGH2 as substrate assessed as inhibition of IL-1beta/TNFalpha-stimulated PGE2 production at 100 uM after 24 hrs by LC-MS/MS analysis; type: cell-based; in short: as §5
[10] = biological target: Prostaglandin G/H synthase 1 (Homo sapiens) (UniProt P23219); test: Inhibition of COX1 in human whole blood assessed as reduction in TXB2 production by measuring remaining activity at 100 uM after 1 hr by LC-MS/MS analysis
[11] = system: HeLa; test: Cytotoxicity against IL-1beta/TNFalpha-stimulated human HeLa cells assessed as cell viability up to 10 uM after 24 hrs by WST-1 assay; type: cell-based; in short: as §4
[12] = biological target: T4, Prostaglandin E synthase (Homo sapiens, UniProt O14684); test: Inhibition of mPGES-1 in human HeLa cells using PGH2 as substrate assessed as inhibition of IL-1beta/TNFalpha-stimulated PGE2 production preincubated for 30 mins followed by substrate addition measured after 1 min by LC-MS/MS analysis; type: cell-based; in short: as §1
T4 sequence (O14684 whole entry): T1 sequence (whole entry)

[13] = biological target: T5, Prostaglandin E synthase (Mus musculus) (UniProt Q9JM51); test: Inhibition of mPGES-1 in Swiss mouse NIH/3T3 cells using PGH2 as substrate assessed as inhibition of IL-1beta/TNFalpha-stimulated PGE2 production at 5 uM preincubated for 30 mins followed by substrate addition measured after 1 min by LC-MS/MS analysis; type: cell-based; in short: as §1
T5 sequence (whole entry): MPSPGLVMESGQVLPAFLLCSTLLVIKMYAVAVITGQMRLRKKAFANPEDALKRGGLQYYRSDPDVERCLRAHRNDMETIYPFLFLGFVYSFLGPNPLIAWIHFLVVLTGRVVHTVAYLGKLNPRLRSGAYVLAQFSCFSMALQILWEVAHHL

[14] = biological target: T5, Prostaglandin E synthase (Mus musculus); test: Inhibition of mPGES-1 in mouse RAW264.7 cells using PGH2 as substrate assessed as inhibition of LPS-stimulated PGE2 production at 5 uM preincubated for 30 mins followed by substrate addition measured after 1 min by LC-MS/MS analysis; type: cell-based; in short: as §1

Row | Compound | inhibition [1] | further results
1 | O=C(O)c1cccc(S(=O)(=O)N(Cc2ccccc2)Cc2ccccc2)c1 | 35.8% | 
2 | O=S(=O)(c1ccccc1Cl)N(Cc1ccccc1)Cc1ccccc1 | < 0% | 
3 | O=C(O)c1ccc(S(=O)(=O)N(CCc2ccccc2)Cc2ccccc2)cc1 | 57% | Activity [2]: 117%; Activity [3]: 83.3%
4 | O=C(O)c1ccc(S(=O)(=O)N(CCCc2ccccc2)Cc2ccccc2)cc1 | 73% | Activity [2]: 129%; Activity [3]: 68%
5 | CCCCN(Cc1ccccc1)S(=O)(=O)c1ccc(C(=O)O)cc1 | 19.1% | Activity [4]: 121%; viability at 24 h, 100 µM [5]: 50%; Activity [6]: 73.4%; inhibition [7]: inactive; Activity [8]: 124%; inhibition [9]: Active; Activity [10]: 97.8%; Activity [2]: 117%; Activity [3]: 62.8%; Activity [11]: Non-toxic
6 | COc1ccc(CN(Cc2ccsc2)S(=O)(=O)c2ccc(C(=O)O)cc2)cc1 | 11.9% | 
7 | COc1ccc(CN(Cc2ccc(C#N)cc2)S(=O)(=O)c2ccc(C(=O)O)cc2)cc1 | < 0% | 
8 | N#Cc1ccc(S(=O)(=O)N(Cc2ccccc2)Cc2ccc(Oc3ccccc3)cc2)cc1 | 1% | 
9 | N#Cc1ccc(S(=O)(=O)N(Cc2ccccc2)Cc2ccccc2)cc1 | 34.1% | 
10 | COc1ccc(CN(Cc2ccoc2)S(=O)(=O)c2ccc(C(=O)O)cc2)cc1 | 14.2% | 
11 | O=C(O)c1ccc(S(=O)(=O)N2CCN(c3ccccc3)CC2)cc1 | 58.7% | 
12 | CCCCN(c1ccccc1)S(=O)(=O)c1ccc(C(=O)O)cc1 | < 0% | 
13 | COc1ccc(CN(Cc2nc(C)cs2)S(=O)(=O)c2ccc(C(=O)O)cc2)cc1 | 2.9% | 
14 | O=S(=O)(c1ccc(Cl)cc1)N(Cc1ccccc1)Cc1ccccc1 | < 0% | 
15 | O=C(O)c1ccc(S(=O)(=O)N(Cc2ccc(Oc3ccccc3)cc2)CC2CCCCC2)cc1 | 79.2% | 
16 | O=C(O)c1ccc(S(=O)(=O)N(Cc2ccc(-c3ccccc3)cc2)CC2CCCCC2)cc1 | 76% | IC50 [12]: 800 nM; Activity [4]: 75.9%; inhibition [13]: 51.9%; inhibition [14]: 44.4%; Activity [8]: 75.7%; Activity [2]: 117%; Activity [3]: 69.7%
17 | O=C(O)c1ccc(S(=O)(=O)N(Cc2ccccc2)c2ccccc2)cc1 | 26.4% | 
18 | O=S(=O)(c1ccc(C(F)(F)F)cc1)N(Cc1ccccc1)Cc1ccccc1 | 11.9% | 
19 | O=C(O)c1ccc(S(=O)(=O)N(Cc2ccccc2)Cc2ccccc2)cc1 | 51.4% | 
20 | COc1ccc(CN(Cc2cccc(C#N)c2)S(=O)(=O)c2ccc(C(=O)O)cc2)cc1 | 6% | 
21 | CCN(Cc1ccccc1)S(=O)(=O)c1ccc(C(=O)O)cc1 | < 0% | 
22 | CCN(c1ccccc1)S(=O)(=O)c1ccc(C(=O)O)cc1 | < 0% | 
23 | Cc1ccc(-c2cc(C(F)(F)F)nn2-c2ccc(S(N)(=O)=O)cc2)cc1 [CELECOXIB] |  | viability at 24 h, 100 µM [5]: 50%; inhibition [7]: inactive; inhibition [9]: Active; Activity [11]: Non-toxic
24 | O=S(=O)(c1ccc(F)cc1)N(Cc1ccccc1)Cc1ccccc1 | < 0% | 
25 | O=C(O)c1ccc(CN(Cc2ccccc2)Cc2ccccc2)cc1 | 17.4% | 
26 | O=S(=O)(c1cccc(Cl)c1)N(Cc1ccccc1)Cc1ccccc1 | 6.2% | 
27 | O=C(O)c1ccc(S(=O)(=O)N(Cc2ccc(Cl)cc2)CC2CCCCC2)cc1 | 48.4% | 
